Laboratory results taken from ChEMBL document CHEMBL1121602, “Analogues of 8-[[6-(diethylamino) hexyl]amino]-6-methoxy-4-methylquinoline as candidate antileishmanial agents” (1980).
Activity calls are given as the source filed them. No cut-off for these calls is given here.

Experiments:
[1] = system: Cricetinae gen. sp.; assay: Antileishmanial activity against Leishmania donovani in hamsters at a concentration of 13 mg/kg; format: functional
In short: (§1)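 L. donovani infection in hamsters, following an earlier-cited protocol. Meglumine antimoniate was the reference drug. A G index, the activity of each test agent relative to the reference, was calculated from the dose-response data.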

[2] = system: Cricetinae gen. sp.; assay: Antileishmanial activity against Leishmania donovani in hamsters at a concentration of 52 mg/kg; format: functional; in short: as §1
[3] = G index = SD90 for meglumine antimoniate / SD90 for the compound; format: functional; in short: as §1
[4] = system: Cricetinae gen. sp.; assay: Antileishmanial activity against Leishmania donovani in hamsters at a concentration of 0.81 mg/kg; format: functional; in short: as §1
[5] = system: Cricetinae gen. sp.; assay: Antileishmanial activity against Leishmania donovani in hamsters at a concentration of 0.05 mg/kg; format: functional; in short: as §1
[6] = system: Cricetinae gen. sp.; assay: Antileishmanial activity against Leishmania donovani in hamsters at a concentration of 0.20 mg/kg; format: functional; details: dose 0.2 mg/kg; in short: as §1
[7] = system: Cricetinae gen. sp.; assay: Antileishmanial activity against Leishmania donovani in hamsters at a concentration of 13 mg/kg (toxic); format: functional; in short: as §1
[8] = system: Cricetinae gen. sp.; assay: Antileishmanial activity against Leishmania donovani in hamsters at a concentration of 13 mg/kg; I = inactive; format: functional, organism-based; parameters: dose 13 mg/kg; in short: as §1
[9] = system: Cricetinae gen. sp.; assay: Antileishmanial activity against Leishmania donovani in hamsters at a concentration of 0.81 mg/kg; I = inactive; format: functional, organism-based; parameters: dose 0.81 mg/kg; in short: as §1
[10] = system: Cricetinae gen. sp.; assay: Antileishmanial activity against Leishmania donovani in hamsters at a concentration of 208 mg/kg.; format: functional; in short: as §1

Compound	Supression [1] [%]	Supression [2] [%]	G Index [3]	Supression [4] [%]	Supression [5] [%]	Supression [6] [%]	Supression [7] [%]	Supression [8]	Supression [9]	Supression [10] [%]
CCN(CCO)CCCCCCNc1cc(OC)cc2c(C)ccnc12.Cl	79.2	95.4	3.4							
COc1cc(NCCCCCCNC2CCC2)c2nccc(C)c2c1.Cl	100	100	188	99.2						
CCN(CC)CCCCCCNc1cc(OC)cc2c(C)ccnc12 [SITAMAQUINE]			474	100	83.7	99.6				
CCN(CC)CCCCCCCNc1cc(OC)cc2c(C)ccnc12.Cl.Cl	100		96.8	99.8		73.1				
COc1cc(NCCCCCC(C)NC(C)C)c2nccc(C)c2c1.Cl (stereo unspecified)			300	100		97.3	95.4			
CCCN(CCC)CCCCCCNc1cc(OC)cc2c(C)ccnc12.Cl			333	99.9	31	99.9				
COc1cc(NCCCCCCN(C(C)C)C(C)C)c2nccc(C)c2c1.Cl.Cl	97.5		310	100	20.2	97.4				
CCN(CC)CCCCCCNc1cc(OC)c(OC)c2c(C)ccnc12.Cl.Cl	99.9		401	100	68	100				
COc1cc(NCCCCCCNCCO)c2nccc(C)c2c1.Cl	99.9		300							
CCN(C(C)C)C(C)CCCCCNc1cc(OC)cc2c(C)ccnc12.Cl.Cl (stereo unspecified)				100		97.3	95.4			
CCN(CC)CCCCCNc1cc(OC)cc2c(C)ccnc12	100	100	178	100		91.5				
CCN(CC)CCCCCCNc1cc(OC)cc2c(C)cc(O)nc12								inactive	inactive	62.8
